What was measured:
Estrogen receptor = molecular target: T1, Estrogen receptor (Homo sapiens, UniProt P03372); test: Binding affinity against human estrogen receptor alpha
T1 sequence (P03372 whole entry): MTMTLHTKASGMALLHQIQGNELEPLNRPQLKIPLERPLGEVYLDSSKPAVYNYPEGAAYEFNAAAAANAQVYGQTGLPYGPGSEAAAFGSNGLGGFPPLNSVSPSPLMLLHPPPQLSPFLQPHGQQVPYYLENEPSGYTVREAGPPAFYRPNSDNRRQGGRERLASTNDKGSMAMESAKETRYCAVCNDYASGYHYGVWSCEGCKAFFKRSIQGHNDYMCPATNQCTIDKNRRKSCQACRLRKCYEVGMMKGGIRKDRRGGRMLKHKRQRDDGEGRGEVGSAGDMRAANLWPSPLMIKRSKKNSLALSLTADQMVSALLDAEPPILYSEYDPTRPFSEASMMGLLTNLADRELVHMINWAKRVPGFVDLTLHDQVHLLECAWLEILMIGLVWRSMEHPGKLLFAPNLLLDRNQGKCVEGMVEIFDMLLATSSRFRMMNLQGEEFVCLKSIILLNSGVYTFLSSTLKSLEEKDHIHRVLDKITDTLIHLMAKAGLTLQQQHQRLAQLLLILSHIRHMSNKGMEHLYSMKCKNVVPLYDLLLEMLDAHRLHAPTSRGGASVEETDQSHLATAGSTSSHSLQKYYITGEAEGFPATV

Estrogen receptor beta = Estrogen receptor beta (Homo sapiens, UniProt Q92731); test: Binding affinity against human estrogen receptor beta
Summary of the method: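 Competitive binding to human ERβ, reported as Ki (nM). Compounds generally run in duplicate; minimum significant ratio for the binding assay is 2-fold.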

Rattus norvegicus [1] = test: (§1) Percent decrease in serum cholesterol in ovariectomized (OVX) rats at 0.10 mg/kg dose; assay type: functional; conditions: dose 0.1 mg/kg
Summary of the method: (§2)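 Six-month-old ovariectomized rats were dosed orally for 5 weeks, and total serum cholesterol was measured against OVX controls. Groups were compared by one-way ANOVA with p < 0.05.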

Rattus norvegicus [2] = test: Bone density at proximal metaphysis of excised femur in ovariectomized (OVX) rats at 1.00 mg/kg dose; assay type: functional
Summary of the method: (§3)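 Six-month-old ovariectomized rats were dosed orally for 5 weeks. Bone density was measured at the proximal metaphysis of the excised femur. Percent protection was calculated for each animal as (BMD test − BMD OVX)/(BMD sham − BMD OVX) × 100. Statistics used one-way ANOVA with p < 0.05.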

Rattus norvegicus [3] = test: Bone density at proximal metaphysis of excised femur in ovariectomized (OVX) rats at 0.01 mg/kg dose; assay type: functional; summary of the method: as §3
Rattus norvegicus [4] = test: Bone density at proximal metaphysis of excised femur in ovariectomized (OVX) rats at 0.1 mg/kg dose; assay type: functional; summary of the method: as §3
Rattus norvegicus [5] = organism: Rattus norvegicus; test: Effective dose in rat; assay type: functional
Rattus norvegicus [6] = test: Bone density at proximal metaphysis of excised femur in ovariectomized (OVX) rats at 10.00 mg/kg dose; assay type: functional; summary of the method: as §3
Rattus norvegicus [7] = test: (§4) Percent decrease in serum cholesterol in ovariectomized (OVX) rats at 10 mg/kg dose; assay type: functional; design: scale not given: the % may be the effect or the level left; summary of the method: as §2
Rattus norvegicus [8] = test: as §4; assay type: functional; summary of the method: as §2
Rattus norvegicus [9] = test: as §1; design: scale not given: the % may be the effect or the level left; conditions: dose 0.1 mg/kg

Sequence of Estrogen receptor beta (Q92731 whole entry): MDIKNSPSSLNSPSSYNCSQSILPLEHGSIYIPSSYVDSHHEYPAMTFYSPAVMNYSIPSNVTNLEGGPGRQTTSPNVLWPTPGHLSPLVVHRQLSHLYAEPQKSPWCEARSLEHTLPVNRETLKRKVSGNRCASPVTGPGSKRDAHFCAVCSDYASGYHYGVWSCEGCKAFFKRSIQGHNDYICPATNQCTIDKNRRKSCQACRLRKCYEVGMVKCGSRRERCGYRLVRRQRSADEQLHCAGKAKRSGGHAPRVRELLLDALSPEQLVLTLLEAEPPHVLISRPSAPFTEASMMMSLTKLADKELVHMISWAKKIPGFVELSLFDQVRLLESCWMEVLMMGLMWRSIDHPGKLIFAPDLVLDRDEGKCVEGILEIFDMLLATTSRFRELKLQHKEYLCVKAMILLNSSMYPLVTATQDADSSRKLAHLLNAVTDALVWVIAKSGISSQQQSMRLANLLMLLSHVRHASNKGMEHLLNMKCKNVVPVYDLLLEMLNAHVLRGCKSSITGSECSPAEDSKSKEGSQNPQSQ

Structure (SMILES)	Ki (Estrogen receptor) [nM]	Ki (Estrogen receptor beta) [nM]	further results
C[C@]12CCc3c(ccc4cc(O)ccc34)[C@@H]1CC[C@H]2O		24	Decrease (Rattus norvegicus [1]): 66.3%; Protection (Rattus norvegicus [2]): 59.5%; Protection (Rattus norvegicus [3]): 6.1%; Protection (Rattus norvegicus [4]): 26.5%; ED50 (Rattus norvegicus [5]): < 0.1 mg/kg; Protection (Rattus norvegicus [6]): 119%; Activity (Rattus norvegicus [7]): 93.8%; Decrease (Rattus norvegicus [8]): 93.8%
C[C@@]12CCc3c(sc4cc(O)ccc34)[C@@H]1CC[C@H]2O	24	120	
C#C[C@]1(O)CC[C@H]2[C@@H]3CCc4cc(O)ccc4[C@H]3CC[C@@]21C [ETHINYL ESTRADIOL]			Decrease (Rattus norvegicus [1]): 83.3%; Activity (Rattus norvegicus [9]): 83.3%

Continued by falling Ki (Estrogen receptor), values first:

Ki (Estrogen receptor) [nM]	Ki (Estrogen receptor beta) [nM]	Structure (SMILES)	further results
23	73	C[C@]12CCc3c(sc4cc(O)ccc34)[C@@H]1CC[C@H]2O	
13	17	C[C@@]12CCc3c(sc4cc(O)ccc34)[C@H]1CC[C@H]2O	
10	47	C[C@]12CCc3c(sc4cc(O)ccc34)[C@H]1CC[C@@H]2O	
4	11	C[C@]12CCc3c(sc4cc(O)ccc34)[C@@H]1CC[C@@H]2O	

— ChEMBL document CHEMBL1136468, “B-ring unsaturated estrogens: biological evaluation of 17alpha-Dihydroequilein and novel B-Nor-6-thiaequilenins as tissue selective estrogens” (Bioorg Med Chem Lett, 2003)
